The values below come from ChEMBL document CHEMBL1137629, “Antiproliferative effect of dihydroxyacetone on Trypanosoma brucei bloodstream forms: cell cycle progression, subcellular alterations, and cell death” (Antimicrob Agents Chemother, 2007).

The test system of test [1] is Trypanosoma brucei. The test is described as follows: Induction of apoptosis-like programmed cell death in Trypanosoma brucei bloodstream form assessed as loss of mitochondrial-membrane potential at 100 nM after 24 hrs by TMRE staining. The test is classed as functional. In a few lines: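 T. brucei MITat 1.2 (EATRO 427) bloodstream forms were grown axenically at 37°C, 5% CO₂ and exposed to DHA for 24 h. Cells at 10⁶/ml were stained with 25 nM TMRE in culture medium for 30 min at 37°C and read at once by flow cytometry. Depolarization control: valinomycin 100 nM. Lower fluorescence signifies lost membrane potential.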

In test [2] the test system is Trypanosoma brucei. The test is described as follows: Trypanocidal activity against Trypanosoma brucei bloodstream form assessed as induction of autophagy at 5 uM after 24 hrs by transmission electron microscopy. The test is classed as functional, organism-based. An outline of the steps:
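Autophagy positive control. Bloodstream forms treated with 5 μM rapamycin (from a 50 mM ethanol stock), processed by glutaraldehyde/osmium fixation, uranyl acetate staining, resin embedding and sectioning for transmission electron microscopy.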

Active and inactive are the calls of the source. The rule behind the calls is not given here.

`CC(C)[C@@H]1NC(=O)[C@H](C)OC(=O)[C@@H](C(C)C)NC(=O)[C@@H](C(C)C)OC(=O)[C@H](C(C)C)NC(=O)[C@H](C)OC(=O)[C@@H](C(C)C)NC(=O)[C@@H](C(C)C)OC(=O)[C@H](C(C)C)NC(=O)[C@H](C)OC(=O)[C@@H](C(C)C)NC(=O)[C@@H](C(C)C)OC1=O` [VALINOMYCIN]: the Activity in test [1] was determined as 97.3%.
Turning to `CO[C@H]1C[C@@H]2CC[C@@H](C)[C@@](O)(O2)C(=O)C(=O)N2CCCC[C@H]2C(=O)O[C@H]([C@H](C)C[C@@H]2CC[C@@H](O)[C@H](OC)C2)CC(=O)[C@H](C)/C=C(\C)[C@@H](O)[C@@H](OC)C(=O)[C@H](C)C[C@H](C)/C=C/C=C/C=C/1C`, the result in test [2] was Active.
